# Screening data (PubChem)
# Shown are actives, neighbours in structure and some others; about 4.6% of the full set was active somewhere.
# CHO parental Ca: ATP-evoked calcium signal inhibitors, parental CHO, primary screen, counter-screen for OX1R antagonist project, cell-based, fluorescence, Fluo-8 calcium dye | parental CHO-K1, ATP-induced calcium, Fluo-8 fluorescence | inhibition, % at 5.6 µM | hit rate 0.63% among 330,000;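 active means inhibition above that plate's mean sample inhibition plus 3 SD, cut at about 26% in these data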
#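 test system = CHO parental line | reagent = ATP stimulus | measured by = intracellular calcium via Fluo-8 no-wash fluorescent dye | control set = ATP and no-ATP DMSO wells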
# TAAR1 antag: human TAAR1 antagonists, primary screen, Fluo-8 calcium fluorescence, CHO RD-HGA16 cells | Trace amine-associated receptor 1 (Homo sapiens), Q96RJ0 | inhibition, % at 3 µM | antagonist | AID 624466, 2012 | hit rate 1.5% among 360,000;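 active means inhibition above a per-plate cutoff, the mean inhibition of test compounds on that plate plus 3 SD, cut at about 49% in these data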
# Target sequence (Q96RJ0 whole entry, looked up): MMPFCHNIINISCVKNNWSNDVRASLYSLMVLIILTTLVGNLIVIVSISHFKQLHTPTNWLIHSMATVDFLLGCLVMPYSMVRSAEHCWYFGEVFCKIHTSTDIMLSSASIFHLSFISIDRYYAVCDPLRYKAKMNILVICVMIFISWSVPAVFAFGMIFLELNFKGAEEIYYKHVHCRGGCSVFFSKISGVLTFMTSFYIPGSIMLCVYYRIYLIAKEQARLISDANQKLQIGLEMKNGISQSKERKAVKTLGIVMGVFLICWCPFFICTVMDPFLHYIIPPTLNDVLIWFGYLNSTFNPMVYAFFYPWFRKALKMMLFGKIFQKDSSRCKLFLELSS
#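 Test system: CHO RD-HGA16 cells bearing hTAAR1 | Reagent: β-PEA, EC80 | Compound dosing: 3 µM, single point | Schedule: Dye loading 75 min at 37 °C, then 30 min room temperature | Signal: Calcium fluorescence with Fluo-8 | Evaluation: Percent inhibition of PEA-evoked calcium signal, max/basal emission ratio | Control set: DMSO-only wells and EC80 β-PEA-stimulated wells | Repeats: Singlicate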
# TAAR1 ag: human TAAR1 agonists, primary screen, Fluo-8 calcium fluorescence, CHO RD-HGA16 cells; vehicle wells 0%, saturating PEA agonist 100%; AID 624467, 2012; activation, % at 3 µM; hit rate 0.99% among 360,000; Trace amine-associated receptor 1 (Homo sapiens), Q96RJ0;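 active means activation above the mean activation of all test compounds in the run plus 3 SD, cut at about 38% in these data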
#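 Test system: RD-HGA16 (CHO) cells co-expressing Gα16 and hTAAR1 | Doses: Single dose, 3 µM | Schedule: 17-24 h seeding, 75 min 37 °C dye, 30 min RT | Evaluation: % activation from peak over basal fluorescence ratio, DMSO-to-PEA scaled | Technique: Kinetic Fluo-8 calcium fluorescence | Benchmarks: Low control DMSO, high control PEA (EC100)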
# GPR7 antag: GPR7 receptor antagonists, primary screen, cell-based, fluorescence, single concentration. inhibition, % at 4.4 µM. AID 1861, 2009. GPR7-expressing cells, fluorescence antagonist assay. hit rate 1.1% among 290,000. Neuropeptides B/W receptor type 1 (Homo sapiens), P48145; in the data active means inhibition above about 16%, passing the limit was not always enough;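 further: cells stimulated with the agonist NPW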
# Target sequence (P48145 whole entry, looked up): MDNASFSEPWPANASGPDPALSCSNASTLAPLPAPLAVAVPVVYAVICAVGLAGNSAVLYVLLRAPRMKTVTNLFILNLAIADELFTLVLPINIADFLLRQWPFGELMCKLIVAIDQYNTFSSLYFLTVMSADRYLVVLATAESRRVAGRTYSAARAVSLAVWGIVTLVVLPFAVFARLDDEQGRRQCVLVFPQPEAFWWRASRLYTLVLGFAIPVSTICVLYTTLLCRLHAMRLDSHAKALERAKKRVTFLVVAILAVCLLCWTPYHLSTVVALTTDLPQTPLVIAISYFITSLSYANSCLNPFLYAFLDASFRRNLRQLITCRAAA
# OX1R antag-1: antagonists of human orexin 1 receptor (OX1R); Orexin/Hypocretin receptor type 1 (Homo sapiens), O43613; OX1R-expressing cells, FRET antagonist read-out; inhibition, % at 6.6 µM; hit rate 1.8% among 330,000; AID 485270, 2010; in the data active means inhibition mostly above about 38%, no sharp cut-off; inactive means mostly below about 40%
# OX1R antag-2: OX1R (HCRTR1) antagonists, primary screen, fluorescence, CHO/OX1R cells, Fluo-8 calcium, orexin A | Orexin/Hypocretin receptor type 1 (Homo sapiens), O43613 | Fluo-8 calcium fluorescence | inhibition, % at 5 µM | hit rate 0.43% among 330,000;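 active means inhibition above its plate's threshold, mean inhibition of all tested compounds on the plate plus 3 SD, cut at about 37% in these data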
# nonsel antag count: nonselective antagonists in TAAR1 counter-screen cells, counter-screen for hTAAR1 antagonist project, cell-based, fluorescence, calcium; inhibition, % at 3 µM; shares compounds with TAAR1 antag; hit rate 77% among 2,400; counterscreen cell line, antagonist mode; in the data active means inhibition above about 22%;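 further: CHO-Ga16 host cells stimulated with ATP at an EC80 level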
# TAAR1 antag conf: human TAAR1 antagonists, retest of hits, confirmation, cell-based, fluorescence; shares compounds with TAAR1 antag; TAAR1-expressing cells, fluorescence antagonist read-out; inhibition, % at 3 µM; hit rate 40% among 2,400; AID 651785, 2012; in the data active means inhibition above about 49%;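 further: CHO-Ga16 host cells challenged with agonist PEA near its EC80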
# Ga16 ag counter: calcium activation in Ga16-expressing cells, counter-screen for TAAR1 antagonist project, cell-based, fluorescence; AID 651953, 2012; shares compounds with TAAR1 antag; agonist counterscreen; hit rate 18% among 2,400; activation, % at 3 µM; in the data active means activation above about 12%
# TAAR1 ag counter: TAAR1 activation by candidate antagonists – cell-based, fluorescence, counter-screen for TAAR1 antagonist project; hTAAR1 cell line, agonist mode; shares compounds with TAAR1 antag; hit rate 2% among 2,400; activation, % at 3 µM; in the data active means activation above about 37%;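 further: CHO cells stably expressing TAAR1 with calcium dye readout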
# A number is an active result; n = inactive; x = no result given.
SMILES,CHO parental Ca,TAAR1 antag,TAAR1 ag,GPR7 antag,OX1R antag-1,OX1R antag-2,nonsel antag count,TAAR1 antag conf,Ga16 ag counter,TAAR1 ag counter
COc1ccc(-c2cc(NC(=O)Cc3c[nH]c4ccccc34)ccc2Nc2cccnc2)c(OC)c1,x,64.3,n,x,x,x,31.8,52.2,n,n
COC(=O)[C@@]12C[C@@H](CC(=O)NCCc3ccccc3OC)C(=O)N(CCc3ccc(OC)c(OC)c3)C1=CCC(C)(C)C2,x,n,n,x,x,x,x,x,x,x
COC(=O)[C@]1(C)N[C@H](CN(C)S(=O)(=O)c2ccc(C)cc2)[C@@H]2C(=O)N(C)C(=O)[C@@H]21,n,n,n,x,n,n,x,x,x,x
C=CCNc1cccc2c1S(=O)(=O)N[C@H](C)CO2,x,n,n,x,x,x,x,x,x,x
CN(/C=C/C(=C\C=[N+](C)c1ccccc1)OCCCS(=O)(=O)[O-])c1ccccc1,n,n,n,n,n,n,x,x,x,x
COc1cc(-c2cc(NC=O)c3ncc(-c4ccc(C(C)=O)cc4)n3c2)cc(OC)c1OC,x,53,n,x,x,x,23,n,n,n
Cc1cc(/C=N/NC(N)=S)c(C)n1-c1ccc(Cl)cc1,n,84.1,n,n,n,n,n,82.7,16.3,n
Cc1cc2cc(CNC(=O)C3CCCC3)ccc2n1C,n,n,n,x,n,n,x,x,x,x
O=C1OCC(c2ccccc2)=C1c1ccccc1,n,n,n,n,n,n,x,x,x,x
COc1ccc(-c2cc(C(=O)NCc3ccco3)c3ccccc3n2)c(OC)c1,n,n,n,n,n,n,x,x,x,x
CCCCn1c2c(c(=N)c3c1CCC3)CCC2,n,n,n,n,n,n,x,x,x,x
CC(NC(=O)c1cc2c(=O)n(C)c3ccccc3c2n1C)c1ccc2c(c1)OCCO2 (centres undefined),n,59,n,n,n,n,22,n,n,n
Cc1ccc(-c2nc(C(=O)NCC3CCCO3)cc3c2[nH]c2ccccc23)cc1 (centres undefined),n,76,n,n,50,n,35,55,n,n
O=C(Nc1nc(-c2cc(F)ccc2F)cs1)c1cccc(N2C(=O)CCC2=O)c1,n,75,n,x,n,n,48,60,22,n
CC(=O)c1ccc(N2CCN(S(=O)(=O)c3ccc4c(c3)CC(=O)N4)CC2)cc1,n,n,n,n,n,n,x,x,x,x
Cc1cccc(NC(=O)CCSc2nncn2C)c1,n,n,n,n,n,n,x,x,x,x
CCc1ccc(OCCNC(=O)c2ccccc2SCc2ccccc2)cc1,n,61,n,n,n,n,25,n,n,n
C=C(C)C(=O)OCC(O)COc1ccc(C(C)(C)c2ccc(OCC(O)COC(=O)C(=C)C)cc2)cc1 (centres undefined),56.8,91.8,n,x,n,n,55.3,69.9,19.3,n
CCOc1ccc2[nH]c(C(=O)N/N=C/c3ccc(OC)cc3)cc2c1,x,70,n,n,x,x,22,55,n,n
CC(C)(C)c1ccc(C#C[C@@H]2C=C[C@H](O)[C@@H](COC(=O)Nc3ccccc3)O2)cc1,x,51,n,x,x,x,26,n,n,n
Cc1ccc(OCC(=O)NNC(=O)c2ccc3c(=O)n4c(nc3c2)CCC4)cc1,n,n,n,x,n,n,x,x,x,x
C=CC[C@H](CC(=O)N(CCO)Cc1ccccc1)C(=O)N[C@@H](COC(=O)[C@@H](CC=C)CC(=O)OC(C)(C)C)Cc1c[nH]c2ccccc12,n,68.3,n,x,n,n,32.4,n,n,n
C[C@H](NS(=O)(=O)c1ccc(Cl)cc1)C(=O)OCC(=O)Nc1cc(S(=O)(=O)N2CCOCC2)ccc1Cl,x,n,n,x,x,x,x,x,x,x
CCCCCCCCCC(=O)NNC(=O)c1c(O)c2ccccc2n(CC)c1=O,n,n,n,n,n,n,x,x,x,x
O=[N+]([O-])c1ccc(Cl)c(CN2CCN(c3ncc(Cc4ccccc4)cn3)CC2)c1,x,n,n,x,x,x,x,x,x,x
SMILES,CHO parental Ca,TAAR1 antag,TAAR1 ag,GPR7 antag,OX1R antag-1,OX1R antag-2,nonsel antag count,TAAR1 antag conf,Ga16 ag counter,TAAR1 ag counter
COc1cc(C2C3=C(CC(C)(C)CC3=O)N(C)C3=C2C(=O)CC(C)(C)C3)cc(Br)c1O,n,n,n,n,n,n,x,x,x,x
NS(=O)(=O)c1ccc(CCNC(=O)c2cc(-c3cccs3)nc3ccccc23)cc1,x,65,n,n,x,x,35,57,12,n
Cc1ccc(S(=O)(=O)N(C)CC(=O)OCC(=O)c2ccc3c(c2)NC(=O)CO3)cc1,n,102,n,x,n,n,26,n,n,n
Cc1ccc(S(=O)(=O)NNC(=S)Nc2ccccc2)cc1,n,n,n,n,n,n,x,x,x,x
Nc1ccc(Nc2ccc([N+](=O)[O-])cc2[N+](=O)[O-])cc1,n,n,n,n,n,n,x,x,x,x
CN(C)c1ccc(C(=O)N2CCC2(C)C(=O)O)cc1 (centres undefined),x,n,n,x,x,x,x,x,x,x
COc1ccccc1OCCNc1cc(N2CCCCC2)ccc1[N+](=O)[O-],n,n,n,n,n,n,x,x,x,x
O=C(CSc1ccc(Cl)cc1)N1CCN(c2ccc(Cl)cc2[N+](=O)[O-])CC1,n,67,n,n,n,n,25,n,n,n
O=C(Nc1ccn(Cc2cccc3ccccc23)n1)c1cccnc1,n,n,n,n,n,n,x,x,x,x
O=C(NCCCN1CCOCC1)c1cc(Cl)ccc1[N+](=O)[O-],n,n,n,n,n,n,x,x,x,x
Cc1ccccc1C(=O)Oc1ccc(Sc2ccc(O)cc2)cc1,n,60.7,n,n,n,n,n,n,n,n
CCc1cccc(NC(=O)CSCc2cc(=O)[nH][nH]2)c1,n,105.5,n,n,n,n,n,n,n,n
NS(=O)(=O)c1ccc(CNC(=O)c2cc(-c3cccs3)nc3ccccc23)cc1,n,69,n,n,n,n,36,51,n,n
